# From ChEMBL document CHEMBL3872205, “Design, synthesis and evaluation of novel potent angiotensin II receptor 1 antagonists” (Eur J Med Chem, 2016)
# Columns and labels:
# [1] = Cmax in Wistar rat plasma at 30 mg/kg, po by HPLC analysis; format: ADME, organism-based; design: dose 30 mg/kg, route oral
# [2] = MRT (0 to 72 hrs) in Wistar rat lung at 10 mg/kg, po by HPLC analysis; format: ADME, organism-based
# Procedure, shortened: (§1)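 Male Wistar rats (180 ± 20 g) received a single oral dose of 10, 15 or 30 mg/kg. Tissues were collected at 0, 0.5, 1, 2, 4, 6, 8, 12, 24, 48 and 72 h (n = 6 per point). Samples of 0.25 g were rinsed, then homogenized in saline (0.25 g/1 mL) and centrifuged at 10,000 × g. Supernatant was methanol-extracted, dried under nitrogen at 50 °C and reconstituted in methanol. Analysis was by C18 HPLC (acetonitrile 60% / water 40%, 1.0 mL/min).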
# [3] = AUC (0 to 72 hrs) in Wistar rat liver at 15 mg/kg, po by HPLC analysis; format: ADME, organism-based; design: dose 15 mg/kg, time < 72 hr, route oral
# Procedure, shortened: (§2)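 Wistar rats (180 ± 20 g) were dosed orally at 10, 15 or 30 mg/kg. Heart, liver, spleen, lung, kidney and brain were collected at 0–72 h (n = 6 per point). Tissue was rinsed, blotted and homogenized in saline (0.25 g/1 mL), then spun at 10,000 × g. Supernatant was methanol-extracted, dried under nitrogen at 50 °C, reconstituted in methanol and run on C18 HPLC (acetonitrile 60%/water 40%, 1.0 mL/min).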
# [4] = Half life in Wistar rat plasma at 30 mg/kg, po by HPLC analysis; format: ADME, organism-based
# [5] = MRT (0 to 72 hrs) in Wistar rat spleen at 15 mg/kg, po by HPLC analysis; format: ADME, organism-based; procedure, shortened: as §1
# [6] = AUC (0 to 72 hrs) in Wistar rat lung at 30 mg/kg, po by HPLC analysis; format: ADME, organism-based; design: time < 72 hr, dose 30 mg/kg, route oral; procedure, shortened: as §2
# [7] = Cmax in Wistar rat lung at 10 mg/kg, po by HPLC analysis; format: ADME, organism-based; design: dose 10 mg/kg, route oral
# Procedure, shortened: (§3)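 Tissue distribution in male Wistar rats given oral 10, 15 or 30 mg/kg; heart, liver, spleen, lung, kidney and brain collected predose and 0.5–72 h post-dose (n = 6 per time). Tissue rinsed in saline, homogenised 0.25 g/1 mL saline, methanol extraction, dried under nitrogen, reconstituted in methanol. Analysis by reverse-phase C18 HPLC, acetonitrile/water 60:40, 1.0 mL/min, ambient temperature.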
# [8] = Half life in Wistar rat brain at 30 mg/kg, po by HPLC analysis; format: ADME, organism-based; procedure, shortened: as §3
# [9] = Half life in Wistar rat spleen at 30 mg/kg, po by HPLC analysis; format: ADME, organism-based; procedure, shortened: as §3
# [10] = Half life in Wistar rat lung at 15 mg/kg, po by HPLC analysis; format: ADME, organism-based; procedure, shortened: as §3
# [11] = AUC (0 to 72 hrs) in Wistar rat spleen at 30 mg/kg, po by HPLC analysis; format: ADME, organism-based; design: dose 30 mg/kg, time < 72 hr, route oral; procedure, shortened: as §2
# [12] = Tmax in Wistar rat lung at 15 mg/kg, po by HPLC analysis; format: ADME, organism-based; procedure, shortened: as §1
# [13] = MRT (0 to infinity) in Wistar rat Heart at 30 mg/kg, po by HPLC analysis; format: ADME, organism-based; procedure, shortened: as §1
# [14] = MRT (0 to infinity) in Wistar rat lung at 10 mg/kg, po by HPLC analysis; format: ADME, organism-based; procedure, shortened: as §1
# [15] = Cmax in Wistar rat spleen at 30 mg/kg, po by HPLC analysis; format: ADME, organism-based; design: dose 30 mg/kg, route oral; procedure, shortened: as §3
# [16] = Cmax in Wistar rat liver at 10 mg/kg, po by HPLC analysis; format: ADME, organism-based; design: dose 10 mg/kg, route oral; procedure, shortened: as §3
# [17] = Half life in Wistar rat kidney at 15 mg/kg, po by HPLC analysis; format: ADME, organism-based; procedure, shortened: as §3
# [18] = AUC (0 to infinity) in Wistar rat plasma at 30 mg/kg, po by HPLC analysis; format: ADME, organism-based; design: dose 30 mg/kg, route oral, time infinity
# Procedure, shortened: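 Male Wistar rats (180 ± 20 g, n = 6 per group) got one oral dose. Heparinized blood was taken by retro-orbital puncture before dosing and at 0.5–72 h. Plasma was spun at 4000 × g, 4 °C, 10 min, spiked with internal standard and protein-precipitated with acetonitrile. Analysis was reverse-phase C18 HPLC (0.02 mol/L KH2PO4 55%/acetonitrile 45%, 1.0 mL/min). Calibration used 0.1–10 µg/mL, peak-height ratio, weighting concentration^-2.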
# [19] = MRT (0 to infinity) in Wistar rat kidney at 15 mg/kg, po by HPLC analysis; format: ADME, organism-based; procedure, shortened: as §1
# [20] = AUC (0 to 72 hrs) in Wistar rat brain at 30 mg/kg, po by HPLC analysis; format: ADME, organism-based; design: dose 30 mg/kg, time < 72 hr, route oral; procedure, shortened: as §2
# [21] = Cmax in Wistar rat heart at 30 mg/kg, po by HPLC analysis; format: ADME, organism-based; design: dose 30 mg/kg, route oral; procedure, shortened: as §3
# [22] = AUC (0 to 72 hrs) in Wistar rat liver at 30 mg/kg, po by HPLC analysis; format: ADME, organism-based; design: time < 72 hr, dose 30 mg/kg, route oral; procedure, shortened: as §2
# [23] = AUC (0 to infinity) in Wistar rat lung at 15 mg/kg, po by HPLC analysis; format: ADME, organism-based; design: dose 15 mg/kg, route oral, time infinity; procedure, shortened: as §2
# [24] = MRT (0 to infinity) in Wistar rat plasma at 30 mg/kg, po by HPLC analysis; format: ADME, organism-based
# Procedure, shortened: (§4)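 Male Wistar rats (180 ± 20 g), 6 per dose group, each given a single oral dose. Blood was drawn by retro-orbital puncture into heparin at predose and at 0.5, 1, 2, 4, 6, 8, 12, 24, 48 and 72 h, then spun at 4000 × g and 4 °C. Plasma with internal standard was acetonitrile-precipitated, filtered and run on reverse-phase C18 HPLC (0.02 mol/L KH2PO4 55% / acetonitrile 45%, 1.0 mL/min). Calibration standards were 0.1–10 µg/mL, fitted by peak-height ratio with 1/conc² weighting.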
# [25] = Half life in Wistar rat brain at 10 mg/kg, po by HPLC analysis; format: ADME, organism-based; procedure, shortened: as §3
# [26] = MRT (0 to infinity) in Wistar rat plasma at 15 mg/kg, po by HPLC analysis; format: ADME, organism-based; procedure, shortened: as §4
# [27] = MRT (0 to infinity) in Wistar rat spleen at 15 mg/kg, po by HPLC analysis; format: ADME, organism-based; procedure, shortened: as §1
# [28] = AUC (0 to 72 hrs) in Wistar rat lung at 10 mg/kg, po by HPLC analysis; format: ADME, organism-based; design: time < 72 hr, dose 10 mg/kg, route oral; procedure, shortened: as §2
# [29] = Half life in Wistar rat brain at 15 mg/kg, po by HPLC analysis; format: ADME, organism-based; procedure, shortened: as §3
# [30] = AUC (0 to 72 hrs) in Wistar rat kidney at 15 mg/kg, po by HPLC analysis; format: ADME, organism-based; design: dose 15 mg/kg, time < 72 hr, route oral; procedure, shortened: as §2
# [31] = Tmax in Wistar rat spleen at 30 mg/kg, po by HPLC analysis; format: ADME, organism-based
# Mus musculus = test: Toxicity in ICR mouse assessed as untoward reaction at 1200 mg/kg, po after 2 weeks; format: organism-based; settings: in vivo, 336 h
# [32] = Toxicity in ICR mouse assessed as mortality at 2929.69 mg/kg, ig after 2 weeks; format: organism-based; settings: in vivo, po
# [33] = Half life in Wistar rat liver at 10 mg/kg, po by HPLC analysis; format: ADME, organism-based; procedure, shortened: as §3
# [34] = MRT (0 to 72 hrs) in Wistar rat liver at 10 mg/kg, po by HPLC analysis; format: ADME, organism-based; procedure, shortened: as §3
# [35] = AUC (0 to infinity) in Wistar rat Heart at 30 mg/kg, po by HPLC analysis; format: ADME, organism-based; design: dose 30 mg/kg, route oral, time infinity; procedure, shortened: as §2
# [36] = Half life in Wistar rat liver at 15 mg/kg, po by HPLC analysis; format: ADME, organism-based; procedure, shortened: as §3
compound,measurement,setting,value
CCCCC1=NC2(CCCC2)C(=O)N1Cc1ccc2c(ccn2-c2ccccc2-c2nnn[nH]2)c1,Cmax,[1],5760 ng/mL
same,MRT last,[2],10.6 h
same,AUC(0-t) at 72 h,[3],4890 ng·h/mL
same,half-life,[4],9.93 h
same,MRT last,[5],9.71 h
same,AUC(0-t) at 72 h,[6],2360 ng·h/mL
same,Cmax,[7],62.1 ng/mL
same,half-life,[8],2.99 h
same,half-life,[9],13.4 h
same,half-life,[10],2.46 h
same,AUC(0-t) at 72 h,[11],18900 ng·h/mL
same,Tmax,[12],1 h
same,MRT inf,[13],28.1 h
same,MRT inf,[14],10.6 h
same,Cmax,[15],1880 ng/mL
same,Cmax,[16],721 ng/mL
same,half-life,[17],22.6 h
same,AUC(0-inf),[18],88800 ng·h/mL
same,MRT inf,[19],29.4 h
same,AUC(0-t) at 72 h,[20],1790 ng·h/mL
same,Cmax,[21],401 ng/mL
same,AUC(0-t) at 72 h,[22],14500 ng·h/mL
same,AUC(0-inf),[23],1350 ng·h/mL
same,MRT inf,[24],16.1 h
same,half-life,[25],2.73 h
same,MRT inf,[26],13.7 h
same,MRT inf,[27],13.1 h
same,AUC(0-t) at 72 h,[28],745 ng·h/mL
same,half-life,[29],2.59 h
same,AUC(0-t) at 72 h,[30],5730 ng·h/mL
same,Tmax,[31],2 h
same,Activity,Mus musculus,Non-Toxic
same,mortality at 336 h,[32],100%
same,half-life,[33],2.33 h
same,MRT last,[34],4.93 h
same,AUC(0-inf),[35],8760 ng·h/mL
same,half-life,[36],1.8 h
